How the values were obtained:
[1] = tested on: HAB1 PP2C with PYR/PYL receptors; assay: HAB1 phosphatase activity assay; format: biochemical, Arabidopsis thaliana; conditions: 10 μM; PYR1 and PYL1-10
[2] = tested on: ABA-induced stress-related genes; assay: Quantitative RT-PCR of ABA-induced genes in seedlings; format: in vivo, Arabidopsis thaliana; conditions: 50 μM, 6 h
[3] = tested on: reconstructed ABA signaling pathway (PYR1+HAB1+SnRK2.6+ABF2), RD29b-luciferase reporter; assay: Protoplast transactivation assay; format: cell-based, Arabidopsis thaliana; conditions: snrk2.2/2.3/2.6 protoplasts transfected with PYR1, HAB1, SnRK2.6, ABF2; 5 μM AM1
Method in brief: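 Protoplasts came from 4-week-old pRD29b-LUC plants (snrk2.2/2.3/2.6 background) grown on soil pellets under 8-h light/16-h dark. They were transfected with PYR1, HAB1, SnRK2.6 and ABF2, or the same set without PYR1. Cells were treated with 5 µM test compound; DMSO control. RD29b-driven luciferase was measured.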

[4] = tested on: Arabidopsis seedlings transcriptome; assay: RNA-seq transcriptome profiling of seedlings; format: in vivo, Arabidopsis thaliana; conditions: 50 μM, FDR < 0.05
Method in brief: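 Ten-day-old Col-0 seedlings on half-strength MS were exposed for 6 h to 50 µM test compound or (+)-ABA, or 0.05% DMSO. Duplicate biological replicates were sequenced on Illumina HiSeq2000 (10 M reads/sample, mean length >49 bp). Fold-change versus DMSO was log2-transformed; Spearman correlations were computed between samples. Differential genes were called by SAM analysis.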

[5] = tested on: Arabidopsis seeds (Col-0 and pyr1;pyl1;pyl4); assay: Seed germination assay; format: in vivo, Arabidopsis thaliana; conditions: 1 μM
Method in brief: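 Col-0 and pyr1;pyl1;pyl4 seeds were stratified 4 days, then sown on half-strength MS (1% sucrose) containing 1 µM test compound or (+)-ABA; DMSO control. Plates were kept at 22 °C under long day, 15 seeds per plate and 4 plates per chemical. Germination was defined as expanded green cotyledons and counted 4 days after triple-mutant germination; mean ± SD.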

[6] = tested on: Col-0 plants rosette leaves; assay: Water loss; format: in vivo, Arabidopsis thaliana; conditions: one-month-old Col-0 plants, 50 μM spray, compared with DMSO
Method in brief: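 Well-watered 4-week-old Col-0 plants on soil (8-h light/16-h dark) were sprayed with 50 µM test compound plus 0.02% Tween-20; DMSO control. Plants were returned to the chamber for 3 h. Equal-sized rosette leaves were then detached and weighed in air every 5 min for the first hour and every 10 min for the second. Loss is expressed as % of initial fresh weight; n = 4, standard error.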

[7] = Stability measurement under UV light; format: physicochemical; conditions: water exposed to UV light (8 W)
Method in brief: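 Test compound and ABA, each 100 µM in pure water, were exposed in aliquots to an 8 W UV lamp in a safety hood. Aliquots were withdrawn at set time points for LC-MS. Amounts were quantified from peak areas, and half-life was calculated from peak disappearance.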

## CC1=CC(=O)CC(C)(C)[C@@]1(O)/C=C/C(C)=C\C(=O)O [ABA, Abscisic acid]
[1]
  receptor-mediated inhibition of HAB1 PP2C activity: inhibited by all receptor subtypes tested
[2]; pyr1/pyl1/pyl4 triple mutant plants
  activation of six ABA-inducible genes: much reduced, but remained inducible
[2]; wild-type plants
  activation of six ABA-inducible genes: dramatically activated
[3]
  activation of RD29b-luciferase reporter: efficiently activate
[4]
  number of genes induced (up- or down-regulated) vs DMSO: 4 529 genes
[5]; pyr1/pyl1/pyl4 triple mutant
  inhibition of seed germination: completely abolished
[5]; wild-type Col-0 seeds
  inhibition of seed germination: inhibit germination
[6]
  water loss of rosette leaves: decreased
[7]
  half-life at 100 μM: 24 min
